Screening results: PubChem BioAssay, several laboratories
KCNQ1 inh: blocks the human KCNQ1 potassium channel; P51787; CHO-K1 KCNQ1, FluxOR thallium flux fluorescence; hits give high values; B-score at 10 µM; 1.3% of 310,000 active; AID 2642;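 active means compounds whose thallium flux B-score, printed positive for inhibition, exceeds three library SD while starting fluorescence stays within three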;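 further: channel opened by potassium depolarization with thallium stimulus after 20 min compound exposure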
KCNQ1 pot: potentiators or activators of human KCNQ1 potassium channel; 0.35% of 310,000 active; CHO-K1 KCNQ1, thallium flux FluxOR fluorescence; hits give high values; B-score at 10 µM;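 active means fluorescence ratio B-score, a plate-corrected score, at least three library SD, with initial intensity B-score within 5 SD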
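System: CHO-K1 cells stably expressing KCNQ1 / Medium: assay buffer for compound exposure, DMSO matched across wells / Reagent: thallium- and potassium-containing depolarizing buffer / Compound: one concentration, matched DMSO / Incubation: 20 min compound pretreatment at room temperature / Measured by: kinetic FluxOR fluorescence, 10 s baseline plus 110 s post-stimulus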
hERG rescue: compounds protecting human hERG from proarrhythmic drug block | Q12809 | CHO-hERG, FluxOR thallium flux, dofetilide IC70 present | activation (rescue from dofetilide block), less the hit threshold, % at 10 µM | 0.51% of 310,000 active;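 active means activation above the mean of controls blocked by dofetilide plus 5 SD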;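 further: thallium influx through hERG after potassium depolarization seen as dye fluorescence rise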
Cl transport mod: modulates chloride dependent transport by human KCC2 | KCC2 cells, thallium flux FluoZin-2 fluorescence | B-score of Tl+ flux slope (higher = more flux/activation; lower = inhibition) at 10 µM | 2.2% of 190,000 active;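 active means thallium flux slope and its plate-corrected score both differing from the plate sample mean at a set confidence after two filtering rounds, in either direction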;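 further: slope of fluorescence scaled to starting intensity during 10 to 20 s after thallium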
AI-2 QS modul: modulates the Vibrio harveyi AI-2 quorum sensing system | 0.4% of 300,000 active | Vibrio harveyi JMH597 AI-2 luminescence/OD600 ratio, 9 h; hits give low values; strain lacks LuxN and CqsS sensors; 0 = neutral-control median | activity change, % at 7.5 µM; in the data active means activity change below about -75%, passing the limit was not always enough; inconclusive means no clear call, values can overlap the other calls;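 further: luminescence divided by OD600 gain over 9 h not by final OD600 alone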
Mot1-301 SUMO: blocks SUMOylation pathway, rescuing yeast Mot1-301 growth | 1% of 320,000 active | AID 2716 | growth rescue, % at 18.8 µM | S. cerevisiae Mot1-301 growth rescue, ATP luminescence, 38.5C; percent above DMSO median, 100 means doubled;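 active means every valid replicate shows activation above 250% relative to neutral control wells; inactive means the rest, any valid replicate at or below 250%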
KCC2 secondary: KCC2 (human) modulation, secondary assay | 15% of 3,700 active | AID 1713 | shares compounds with Cl transport mod | normalised thallium flux (F/F0 slope) at 10 µM | HEK293-KCC2, thallium flux, FluoZin2 fluorescence; hits give high values;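 active means thallium flux slope above the same plate's solvent-only control mean plus 3 SD; inconclusive means the two replicate wells disagree; inactive means no significant difference from solvent-only control wells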
KCC2 bumet counter: thallium flux persisting under bumetanide in KCC2 cells, counter-screen secondary assay | shares compounds with Cl transport mod | HEK293-KCC2 + bumetanide/ouabain, thallium flux FluoZin2; hits give high values | normalized thallium flux at 10 µM | 49% of 3,700 active | AID 1714;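 active means thallium entry rate above the same plate's blocked-transporter control wells by more than 3 SD; inconclusive means the two repeat wells disagree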;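 further: raw slope of fluorescence over initial fluorescence between 10 and 20 s after thallium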
KCC2 sec2: KCC2 (human) modulation, second secondary assay | shares compounds with Cl transport mod | HEK293-KCC2, thallium flux FluoZin2 fluorescence; actives lie on both sides; F/F0 rise rate, 10–20 s post-thallium | normalized thallium flux at 10 µM | 23% of 3,700 active;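 active means thallium flux slope more than 3 SD above or below the plate's solvent-only control mean, mostly below; inconclusive means the two repeat wells disagreed; inactive means no significant shift from solvent-only controls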
HEK counter1: parental HEK flux effect, counter-screen. AID 1716. 46% of 3,700 active. shares compounds with Cl transport mod. HEK293 parental cells, thallium flux FluoZin2, ouabain; baseline-ratio fluorescence slope, 10–20 s after thallium. thallium flux rate (normalised fluorescence) at 10 µM;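 active means thallium flux rate significantly above the same plate's solvent-only control wells, beyond their mean plus 3 SD; inconclusive means the two replicate wells gave conflicting results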
KCC2 ouabain: confirmation of human KCC2 modulators with ouabain; raw Tl+ flux slope (below DMSO = inhibition, above = activation) at 10 µM; shares compounds with Cl transport mod; HEK293-KCC2, thallium flux FluoZin2 fluorescence; bidirectional: low = inhibitor, high = activator; AID 1717; 48% of 3,700 active;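 active means thallium flux slope beyond 3 SD from same-plate DMSO control mean in most replicates, usually higher, sometimes lower; inconclusive means repeat tests gave conflicting results; inactive means no significant difference from controls in most replicates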;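 further: slope of initial-normalized fluorescence between seconds 10 and 20 after thallium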
HEK293 Tl flux2: acts in parental HEK cells, second KCC2 counter-screen | 33% of 3,700 active | HEK293 parental, thallium flux FluoZin-2 fluorescence slope | shares compounds with Cl transport mod | thallium flux slope at 10 µM;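 active means thallium flux slope above the same plate's solvent-control mean plus 3 SD in both duplicate wells; inconclusive means duplicate wells that disagreed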;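 further: run without ouabain in cells lacking the KCC2 cotransporter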
Numbers stand for hits; - = inactive; ? = inconclusive; . = not tested or not shown. In the library only some 4.2% were active in any assay of this set; here they are far more common.

SMILES	KCNQ1 inh	KCNQ1 pot	hERG rescue	Cl transport mod	AI-2 QS modul	Mot1-301 SUMO	KCC2 secondary	KCC2 bumet counter	KCC2 sec2	HEK counter1	KCC2 ouabain	HEK293 Tl flux2
Cc1cccc(N2C(=O)C3CCCN3C2=S)c1 (stereo not given)	-	-	-	.	-	-	.	.	.	.	.	.
O=C1COc2ccc(-c3csc(=Nc4ccc(OC(F)F)cc4)n3CC3CCCO3)cc2N1 (stereo not given)	-	-	-	-4.8	-	-	-	-	-	-	-	-
CC1=CN2C(=N)/C(=C/c3ccc(C)o3)C(=O)N=C2S1	-	-	-	8.8	-	-	-	0.028	-	0.013	-	?
Cc1ccc(NC(=O)C(=O)NCCCN2CC(C(=O)O)CC2=O)cc1 (stereo not given)	-	-	-	.	-	-	.	.	.	.	.	.
COc1ccc(-c2cc(C)nc(SCc3cccc(C(=O)O)c3)n2)cc1	-	-	-	-4.84	-	-	-	0.0126	-	0.00899	-	?
Oc1c(N=NC(=S)Nc2ccccc2F)c2ccccc2n1Cc1ccc(F)cc1	-	15	55	8.3	-	-	-	0.03	-	0.013	-	0.014
CCN(CC)S(=O)(=O)c1cccc(C(=O)NC(C(=O)NC2=NCCS2)C(C)C)c1 (stereo not given)	-	-	-	.	-	-	.	.	.	.	.	.
Cc1ccc2c(c1)c(N=NC(N)=S)c(O)n2Cc1ccccc1	-	-	-	4.3	-	-	-	0.0075	-	0.011	-	0.014
CNC(=S)Nc1cc(Cl)ccc1Oc1ccccc1	-	-	-	-	-	-	.	.	.	.	.	.
CN1CCN(C(=S)NC(=O)c2ccc(-c3ccccc3)cc2)CC1	-	-	-	26.8	-	-	0.0301	0.0654	?	0.0335	0.0355	0.0383
COc1cccc(C(=O)COC(=O)C(C)N2C(=O)C3C4C=CC(C4)C3C2=O)c1 (stereo not given)	-	-	-	-	-	-	.	.	.	.	.	.
COC(=O)c1sc(NC(=S)NC(=O)c2ccccc2F)nc1C	-	-	-	36	-	-	-	0.037	?	0.033	0.04	0.022
COc1ccc(NC(=O)c2cccnc2N2CCCC2)cc1	-	-	-	.	-	-	?	-	-	-	-	-
CCOc1c(O)ccc(/C=C2\SC(=S)NC2=O)c1[N+](=O)[O-]	-	-	-	-	-	-	.	.	.	.	.	.
Cc1c(Br)c([N+](=O)[O-])nn1CC(=O)N1CCN(C23CC4CC(CC(C4)C2)C3)CC1	-	-	-	.	-	-	.	.	.	.	.	.
O=C(NC(=S)NCC1CCCO1)c1ccc(Cl)cc1Cl (stereo not given)	-	-	-	9	-	-	-	0.029	-	0.011	?	-
O=C(Cc1cccs1)Nc1ccc(S(=O)(=O)N2CCCC2)cc1	-	-	-	-3.75	-	.	-	-	-	-	-	-
O=C(CSC1=NC(=O)C(c2ccccc2)C(=O)N1)Nc1cccc(Cl)c1 (stereo not given)	-	-	-	.	-	-	.	.	.	.	.	.
CC1CCCC(NC(=O)CCC(=O)c2ccc(F)cc2)C1C (stereo not given)	-	-	-	-3.98	-	-	-	-	-	-	-	-
CCN(CC)c1ccc2cc(-c3nnc(-c4ccccc4)o3)c(=O)oc2c1	-	-	-	-	-	-	.	.	.	.	.	.
COc1ccccc1Cn1c(=S)[nH]c2ccccc2c1=O	-	-	-	.	-	-	.	.	.	.	.	.
C/C(=N\NC(=O)c1ccncc1)c1cc2ccccc2o1	-	-	-	11	-	.	?	0.024	-	0.028	0.032	?
O=S(=O)(CCOc1ccccc1)c1nc2ccccc2[nH]1	-	-	-	.	-	-	-	-	-	-	-	-
CCN(CC(=O)Nc1c(F)cccc1F)C(=O)C1CCN(C(=O)Nc2ccccc2)CC1	.	.	.	.	.	-	.	.	.	.	.	.
CCOc1cc(N2CCOCC2)c(OCC)cc1NC(=O)c1ccc(OC)c(S(=O)(=O)N2CCOCC2)c1	.	.	.	.	.	-	.	.	.	.	.	.
SMILES	KCNQ1 inh	KCNQ1 pot	hERG rescue	Cl transport mod	AI-2 QS modul	Mot1-301 SUMO	KCC2 secondary	KCC2 bumet counter	KCC2 sec2	HEK counter1	KCC2 ouabain	HEK293 Tl flux2
O=C(NC(=S)Nc1ccccc1N1CCCC1)c1cccc(F)c1	-	-	-	39.4	-	-	-	0.0619	0.0429	0.0275	0.046	0.0277
COc1ccc2oc(=N)c(C(=O)Nc3ccc(C)cc3)cc2c1	-	-	-	.	-	-	.	.	.	.	.	.
O=C(NC(=S)Nc1nc(-c2cccc([N+](=O)[O-])c2)cs1)c1ccccc1Cl	-	-	-	4.8	-	-	-	0.00793	-	0.0123	0.0238	0.0139
COc1ccc(N(CC(=O)Nc2ccc(C)c(C)c2)S(=O)(=O)c2c(C)n[nH]c2C)cc1	-	-	-	.	-	-	-	?	0.026	-	?	-
CCCCSc1nnc(-c2ccc(OC)cc2)n1C	-	-	-	-5	-	-	-	-	-	-	-	-
CCCOc1ccc(N2C(=O)C3ON(c4ccccc4)C(c4ccc(O)c(OC)c4)C3C2=O)cc1 (stereo not given)	-	-	-	-	-	-	-	-	?	-	-	-
CC(/C=C1\SC(=S)N(NS(=O)(=O)c2ccc(C)cc2)C1=O)=C\c1ccccc1	-	39	-	99	-	-	-	0.1	0.072	0.083	0.08	0.071
Cn1cnc([N+](=O)[O-])c1NCc1ccccc1	-	-	-	-4	-	-	-	-	0.024	-	?	-
O=C(Nc1nc2c(Br)cc(Br)cc2c(=O)s1)C1CCC1	-	-	5.9	9.9	-	-	0.024	0.041	-	0.027	0.044	0.015
CC(/C=C1\SC(=S)N(CCCC(=O)Nc2ccc(C(=O)O)c(O)c2)C1=O)=C\c1ccccc1	-	-	-	-4.7	-	-	-	-	-	-	0.014	-
Cc1ccc(-n2nc3c(c2NC(=O)c2ccc4c(c2)OCO4)CS(=O)C3)c(C)c1 (stereo not given)	-	-	-	.	-	-	.	.	.	.	.	.
CCOC(=O)c1c(NC(=O)c2cc3n(n2)C(C(F)(F)F)CC(c2cccs2)N3)sc(C)c1C (stereo not given)	-	-	-	-	-	-	.	.	.	.	.	.
